Results: ChEMBL document CHEMBL1144398, “Structure-based design, parallel synthesis, structure-activity relationship, and molecular modeling studies of thiocarbamates, new potent non-nucleoside HIV-1 reverse transcriptase inhibitor isosteres of phenethylthiazolylthiourea derivatives” (J Med Chem, 2005)

Legend:
MT4 [1] = test: Cytotoxic concentration required to reduce the viability of mock infected MT-4 cells determined by MTT method; assay type: functional; details: Homo sapiens
Outline: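 Viability of mock-infected MT-4 cells, assayed in parallel with the antiviral test, read by MTT. CC50 is the concentration that lowers viability by 50%. Values are means of three separate experiments, with variation among triplicates under 10%. The highest concentration tested was 100 µM.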

MT4 [2] = test: Ratio of CC50 to that of EC50 determined in MT-4 cells; assay type: functional
Outline: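 Selectivity index, calculated as CC50/EC50. CC50 came from MTT viability of mock-infected MT-4 cells and EC50 from MTT-read protection of HIV-1-infected MT-4 cells from cytopathogenicity, with both run in parallel. Values are means of three experiments.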

MT4 [3] = test: Effective concentration require to protect MT-4 cells from human immunodeficiency virus type 1 induced cytopathogenicity was determined by MTT method; assay type: functional, cell-based
Outline: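 MT-4 cells infected with HIV-1, with test compounds added. Protection from virus-induced cytopathogenicity was read by MTT. EC50 is the concentration giving 50% protection. Values are means of three separate experiments, with variation among triplicates under 10%. Trovirdine served as the reference.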

| SMILES | CC50 (MT4 [1]) | SI (MT4 [2]) | EC50 (MT4 [3]) |
| --- | --- | --- | --- |
| O=C1c2ccccc2C(=O)N1CCOC(=S)Nc1ccccc1Cl | > 100 µM | >5.9 | 17 µM |
| COc1ccc(NC(=S)OCCN2C(=O)c3ccccc3C2=O)cc1 | > 100 µM | >3333 | 0.03 µM |
| CC(=O)c1ccc(NC(=S)OCCN2C(=O)c3ccccc3C2=O)cc1 | > 100 µM | >714 | 0.14 µM |
| N#Cc1ccc(/N=C(/S)OCCNC(=O)c2ccccc2C(=O)O)cc1 | > 100 µM | >1000 | 0.1 µM |
| CSc1cccc(NC(=S)OCCNC(=O)c2ccccc2C(=O)O)c1 | > 100 µM | >9.1 | 11 µM |
| O=C(O)c1ccccc1C(=O)NCCO/C(S)=N\c1ccc(OCc2ccccc2)cc1 | > 100 µM | >200 | 0.5 µM |
| CSc1cccc(NC(=S)OCCN2C(=O)c3ccccc3C2=O)c1 | > 100 µM | >14.3 | 7 µM |
| COc1cccc(NC(=S)OCCN2C(=O)c3ccccc3C2=O)c1 | > 100 µM | >25 | 4 µM |
| CCOc1ccc(NC(=S)OCCNC(=O)c2ccccc2C(=O)O)cc1 | > 100 µM | 50 | 2 µM |
| O=C1c2ccccc2C(=O)N1CCCOC(=S)Nc1ccccc1 | > 100 µM | – | > 100 µM |
| COC(=O)c1cccc(NC(=S)OCCN2C(=O)c3ccccc3C2=O)c1 | > 100 µM | >4.8 | 21 µM |
| O=C1c2ccccc2C(=O)N1CCOC(=S)Nc1cccc2ccccc12 | > 100 µM | >15.4 | 6.5 µM |
| Cc1ccc(NC(=S)OCCNC(=O)c2ccccc2C(=O)O)cc1 | > 100 µM | >250 | 0.4 µM |
| CCN(CC)c1ccc(NC(=S)OCCN2C(=O)c3ccccc3C2=O)cc1 | > 100 µM | >71 | 1.4 µM |
| O=C(O)c1ccccc1C(=O)NCCO/C(S)=N\c1cccc(Cl)c1 | > 100 µM | >33.3 | 3 µM |
| CCc1ccc(NC(=S)OCCNC(=O)c2ccccc2C(=O)O)cc1 | > 100 µM | >333 | 0.3 µM |
| O=C1c2ccccc2C(=O)N1CCOC(=S)Nc1cccc(C(F)(F)F)c1 | > 100 µM | >7.7 | 13 µM |
| CN(C)c1ccc(NC(=S)OCCN2C(=O)c3ccccc3C2=O)cc1 | > 100 µM | >167 | 0.6 µM |
| O=C(O)c1ccccc1C(=O)NCCO/C(S)=N\c1ccc(Cl)cc1 | > 100 µM | >1000 | 0.1 µM |
| Cc1ccccc1/N=C(/S)OCCNC(=O)c1ccccc1C(=O)O | > 100 µM | >3.7 | 27 µM |
| CC(C)c1ccc(NC(=S)OCCNC(=O)c2ccccc2C(=O)O)cc1 | > 100 µM | >27 | 3.7 µM |
| Cc1cccc(NC(=S)OCCN2C(=O)c3ccccc3C2=O)c1 | > 100 µM | >66.7 | 1.5 µM |
| O=C1c2ccccc2C(=O)N1COC(=S)Nc1ccc([N+](=O)[O-])cc1 | 23 µM | – | > 23 µM |
| O=C(O)c1ccccc1C(=O)NCCO/C(S)=N\c1ccccc1 | > 100 µM | >33.3 | 3 µM |
| O=C(O)c1ccccc1C(=O)NCCO/C(S)=N\c1ccc(Br)cc1 | > 100 µM | >1000 | 0.1 µM |
| O=C(O)c1ccccc1C(=O)NCCO/C(S)=N\c1ccc(F)cc1 | > 100 µM | >400 | 0.25 µM |
| O=C1C2C3C=CC(C3)C2C(=O)N1CCOC(=S)Nc1ccc([N+](=O)[O-])cc1 (stereo not given) | > 100 µM | – | > 100 µM |
| COC(=O)c1ccccc1/N=C(/S)OCCN1C(=O)c2ccccc2C1=O | 45 µM | – | > 45 µM |

| SMILES | CC50 (MT4 [1]) | SI (MT4 [2]) | EC50 (MT4 [3]) |
| --- | --- | --- | --- |
| O=C(O)c1ccccc1C(=O)NCCO/C(S)=N\c1ccccc1F | > 100 µM | >200 | 0.5 µM |
| Cc1cccc(NC(=S)OCCNC(=O)c2ccccc2C(=O)O)c1 | > 100 µM | >20 | 5 µM |
| O=C(O)c1ccccc1C(=O)NCCO/C(S)=N\c1ccc([N+](=O)[O-])cc1 | > 100 µM | >333 | 0.3 µM |
| COc1ccccc1/N=C(/S)OCCNC(=O)c1ccccc1C(=O)O | > 100 µM | >1.5 | 65 µM |
| O=C1c2ccccc2C(=O)N1CCOC(=S)NC1CCCCC1 | > 100 µM | >333 | 0.3 µM |
| COc1cccc(NC(=S)OCCNC(=O)c2ccccc2C(=O)O)c1 | > 100 µM | >38.5 | 2.6 µM |
| CCOC(=O)c1ccc(NC(=S)OCCN2C(=O)c3ccccc3C2=O)cc1 | > 100 µM | >4.3 | 23 µM |
| O=C1c2ccccc2C(=O)N1CCOC(=S)Oc1ccc(Cl)cc1 | > 100 µM | – | > 100 µM |
| CC(C)c1ccc(NC(=S)OCCN2C(=O)c3ccccc3C2=O)cc1 | 94 µM | 2350 | 0.04 µM |
| O=C(O)c1ccccc1C(=O)NCCO/C(S)=N\c1ccccc1[N+](=O)[O-] | > 100 µM | – | > 100 µM |
| Cc1ccccc1/N=C(/S)OCCN1C(=O)c2ccccc2C1=O | > 100 µM | >27 | 3.7 µM |
| COc1ccccc1/N=C(/S)OCCN1C(=O)c2ccccc2C1=O | > 100 µM | >17.9 | 5.6 µM |
| O=C1c2ccccc2C(=O)N1CCOC(=S)Nc1ccccc1Br | > 100 µM | >7.1 | 14 µM |
| O=C1c2ccccc2C(=O)N1CCO/C(S)=N\c1ccccc1F | > 100 µM | >33 | 3 µM |
| Cc1ccc(OC(=S)OCCN2C(=O)c3ccccc3C2=O)cc1 | > 100 µM | – | > 100 µM |
| O=C1c2ccccc2C(=O)N1CCOC(=S)Nc1cccc(Cl)c1 | > 100 µM | >50 | 2 µM |
| CCOc1ccc(NC(=S)OCCN2C(=O)c3ccccc3C2=O)cc1 | > 100 µM | >14.3 | 7 µM |
| O=C1c2ccccc2C(=O)N1CCO/C(S)=N\c1ccccc1C(F)(F)F | > 100 µM | >1.5 | 65 µM |
| O=C1c2ccccc2C(=O)N1CCO/C(S)=N\c1ccccc1[N+](=O)[O-] | > 100 µM | – | > 100 µM |
| O=C1c2ccccc2C(=O)N1CCOC(=S)Nc1cccc([N+](=O)[O-])c1 | > 100 µM | >167 | 0.6 µM |
| O=C1c2ccccc2C(=O)N1CCOC(=S)Nc1ccc(C(F)(F)F)cc1 | > 100 µM | >2500 | 0.04 µM |
| CC(C)c1ccccc1/N=C(/S)OCCN1C(=O)c2ccccc2C1=O | > 100 µM | >2.3 | 43 µM |
| CC(=O)c1cccc(NC(=S)OCCN2C(=O)c3ccccc3C2=O)c1 | > 100 µM | >23 | 4.3 µM |
| COC(=O)c1ccccc1/N=C(/S)OCCNC(=O)c1ccccc1C(=O)O | > 100 µM | – | > 100 µM |
| COC(=O)c1cccc(NC(=S)OCCNC(=O)c2ccccc2C(=O)O)c1 | > 100 µM | – | > 100 µM |
| CCc1ccc(NC(=S)OCCN2C(=O)c3ccccc3C2=O)cc1 | > 100 µM | >1250 | 0.08 µM |
| COc1ccc(NC(=S)OCCNC(=O)c2ccccc2C(=O)O)cc1 | > 100 µM | >500 | 0.2 µM |
